Measurements: ChEMBL document CHEMBL1124366, “Synthesis and biological properties of N63-carboxamides of teicoplanin antibiotics. Structure-activity relationships” (J Med Chem, 1989)
≈ marks a conversion by molar mass, not a printed value.

Columns and labels:
Type in all cases: functional
Escherichia coli = test: In vitro minimum inhibitory concentration against Escherichia coli SKF 12140
Streptococcus pyogenes [1] = test: Subcutaneously administration into mice infected with Streptococcus pyogenes C 203; conditions: sc
Procedure, shortened: (§1)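 Mice (five per treatment group, five groups) infected intraperitoneally with about 10⁵ cells of Strep. pyogenes C 203, about 100× the LD50. ED50 (mg/kg) was calculated from the percentage of mice surviving at each dose on day 7.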

[2] = system: Staphylococcus epidermidis; test: In vitro minimum inhibitory concentration against Staphylococcus epidermis ATCC 12228
Staphylococcus aureus = test: In vitro minimum inhibitory concentration against Staphylococcus aureus Tour
Streptococcus pneumoniae = test: In vitro minimum inhibitory concentration against Streptococcus pneumoniae UC41
Streptococcus pyogenes [3] = test: In vitro minimum inhibitory concentration against Streptococcus pyogenes C 203
Enterococcus faecalis = test: In vitro minimum inhibitory concentration against Streptococcus faecalis ATCC 7080
Proteus vulgaris = test: In vitro minimum inhibitory concentration against Proteus vulgaris X 19 ATCC 881
Streptococcus pyogenes [4] = test: In vivo effective dose given perorally to mice infected with Streptococcus pyogenes C 203; conditions: po; procedure, shortened: as §1
[5] = system: Staphylococcus haemolyticus; test: In vitro minimum inhibitory concentration against Staphylococcus hemolyticus 602 cell line; conditions: strain 602

Row | SMILES | MIC (Escherichia coli) [µg/mL] | ED50 (Streptococcus pyogenes [1]) [mg/kg] | MIC [2] [µg/mL] | MIC (Staphylococcus aureus) [µg/mL] | MIC (Streptococcus pneumoniae) [µg/mL] | MIC (Streptococcus pyogenes [3]) [µg/mL] | MIC (Enterococcus faecalis) [µg/mL] | MIC (Proteus vulgaris) [µg/mL] | ED50 (Streptococcus pyogenes [4]) [mg/kg] | MIC [5] [µg/mL]
1 | COC(=O)CNC(=O)[C@H]1NC(=O)[C@H]2NC(=O)[C@H](NC(=O)[C@@H]3NC(=O)[C@H]4NC(=O)[C@@H](Cc5ccc(c(Cl)c5)Oc5cc3cc(c5O)Oc3ccc(cc3Cl)[C@H]2O[C@@H]2O[C@@H](CO)[C@@H](O)[C@H](O)[C@@H]2NC(C)=O)NC(=O)[C@H](N)c2ccc(O)c(c2)Oc2cc(O)cc4c2)c2ccc(O)c(c2)-c2c(O)cc(O)cc21 | > 128 | 7 | 0.06 (≈ 0.0407 µM) | 0.25 (≈ 0.17 µM) | 2 (≈ 1.36 µM) | 0.25 (≈ 0.17 µM) | 0.5 (≈ 0.339 µM) | > 128 | – | –
2 | CCN(CC)CCCNC(=O)[C@H]1NC(=O)[C@H]2NC(=O)[C@H](NC(=O)[C@@H]3NC(=O)[C@H]4NC(=O)[C@@H](Cc5ccc(c(Cl)c5)Oc5cc3cc(c5O)Oc3ccc(cc3Cl)[C@H]2O[C@@H]2O[C@@H](CO)[C@@H](O)[C@H](O)[C@@H]2NC(C)=O)NC(=O)[C@H](N)c2ccc(O)c(c2)Oc2cc(O)cc4c2)c2ccc(O)c(c2)-c2c(O)cc(O)cc21 | 64 (≈ 42.3 µM) | 0.95 | 0.06 (≈ 0.0396 µM) | 0.12 (≈ 0.0792 µM) | 0.5 (≈ 0.33 µM) | 0.12 (≈ 0.0792 µM) | 0.25 (≈ 0.165 µM) | 128 (≈ 84.5 µM) | – | –
3 | CCCCN(CCCC)CCCNC(=O)[C@H]1NC(=O)[C@H]2NC(=O)[C@H](NC(=O)[C@@H]3NC(=O)[C@H]4NC(=O)[C@@H](Cc5ccc(c(Cl)c5)Oc5cc3cc(c5O[C@@H]3O[C@@H](CO)[C@@H](O)[C@H](O)[C@@H]3NC(=O)CCCCCCC(C)C)Oc3ccc(cc3Cl)[C@H]2O[C@@H]2O[C@@H](CO)[C@@H](O)[C@H](O)[C@@H]2NC(C)=O)NC(=O)[C@H](N)c2ccc(O)c(c2)Oc2cc(O)cc4c2)c2ccc(O)c(c2)-c2c(O[C@H]3O[C@H](CO)[C@@H](O)[C@@H](O)[C@@H]3O)cc(O)cc21 | – | 0.1 | 0.06 (≈ 0.0293 µM) | 0.25 (≈ 0.122 µM) | 0.06 (≈ 0.0293 µM) | 0.06 (≈ 0.0293 µM) | 0.12 (≈ 0.0586 µM) | – | 300 | –
4 | CC(=O)N[C@@H]1[C@H](O[C@@H]2c3ccc(c(Cl)c3)Oc3cc4cc(c3O[C@@H]3O[C@@H](CO)[C@@H](O)[C@H](O)[C@@H]3NC(=O)CCCCCCC(C)C)Oc3ccc(cc3Cl)C[C@H]3NC(=O)[C@H](N)c5ccc(O)c(c5)Oc5cc(O)cc(c5)[C@H](NC3=O)C(=O)N[C@H]4C(=O)N[C@H]3C(=O)N[C@@H]2C(=O)N[C@H](C(=O)NCCN2CCCC2)c2cc(O)cc(O[C@H]4O[C@H](CO)[C@@H](O)[C@@H](O)[C@@H]4O)c2-c2cc3ccc2O)O[C@@H](CO)[C@@H](O)[C@@H]1O | – | 0.06 | 0.12 (≈ 0.0607 µM) | 0.12 (≈ 0.0607 µM) | 0.12 (≈ 0.0607 µM) | 0.06 (≈ 0.0304 µM) | 0.12 (≈ 0.0607 µM) | – | 173 | –
5 | CC(=O)N[C@@H]1[C@H](O[C@@H]2c3ccc(c(Cl)c3)Oc3cc4cc(c3O[C@@H]3O[C@@H](CO)[C@@H](O)[C@H](O)[C@@H]3NC(=O)CCCCCCC(C)C)Oc3ccc(cc3Cl)C[C@H]3NC(=O)[C@H](N)c5ccc(O)c(c5)Oc5cc(O)cc(c5)[C@H](NC3=O)C(=O)N[C@H]4C(=O)N[C@H]3C(=O)N[C@@H]2C(=O)N[C@H](C(=O)N2CCN(C)CC2)c2cc(O)cc(O[C@H]4O[C@H](CO)[C@@H](O)[C@@H](O)[C@@H]4O)c2-c2cc3ccc2O)O[C@@H](CO)[C@@H](O)[C@@H]1O | – | < 0.03 | 0.12 (≈ 0.0612 µM) | 0.12 (≈ 0.0612 µM) | 0.12 (≈ 0.0612 µM) | 0.06 (≈ 0.0306 µM) | 0.06 (≈ 0.0306 µM) | – | 115 | –
6 | CC(=O)N[C@@H]1[C@H](O[C@@H]2c3ccc(c(Cl)c3)Oc3cc4cc(c3O[C@@H]3O[C@@H](CO)[C@@H](O)[C@H](O)[C@@H]3NC(=O)CCCCCCC(C)C)Oc3ccc(cc3Cl)C[C@H]3NC(=O)[C@H](N)c5ccc(O)c(c5)Oc5cc(O)cc(c5)[C@H](NC3=O)C(=O)N[C@H]4C(=O)N[C@H]3C(=O)N[C@@H]2C(=O)N[C@H](C(=O)NC2CN4CCC2CC4)c2cc(O)cc(O[C@H]4O[C@H](CO)[C@@H](O)[C@@H](O)[C@@H]4O)c2-c2cc3ccc2O)O[C@@H](CO)[C@@H](O)[C@@H]1O (stereo partly drawn) | – | 0.07 | 0.12 (≈ 0.0604 µM) | 0.12 (≈ 0.0604 µM) | 0.06 (≈ 0.0302 µM) | 0.06 (≈ 0.0302 µM) | 0.12 (≈ 0.0604 µM) | – | 173 | –
7 | CC(=O)N[C@@H]1[C@H](O[C@@H]2c3ccc(c(Cl)c3)Oc3cc4cc(c3O[C@@H]3O[C@@H](CO)[C@@H](O)[C@H](O)[C@@H]3NC(=O)CCCCCCC(C)C)Oc3ccc(cc3Cl)C[C@H]3NC(=O)[C@H](N)c5ccc(O)c(c5)Oc5cc(O)cc(c5)[C@H](NC3=O)C(=O)N[C@H]4C(=O)N[C@H]3C(=O)N[C@@H]2C(=O)N[C@H](C(=O)N(C)C)c2cc(O)cc(O[C@H]4O[C@H](CO)[C@@H](O)[C@@H](O)[C@@H]4O)c2-c2cc3ccc2O)O[C@@H](CO)[C@@H](O)[C@@H]1O | – | 0.08 | 0.25 (≈ 0.131 µM) | 0.12 (≈ 0.0629 µM) | 0.06 (≈ 0.0315 µM) | 0.06 (≈ 0.0315 µM) | 0.12 (≈ 0.0629 µM) | – | 139 | –
8 | CCCCC/C=C/CCC(=O)N[C@@H]1[C@H](Oc2c3cc4cc2Oc2ccc(cc2Cl)[C@@H](O[C@@H]2O[C@@H](CO)[C@@H](O)[C@H](O)[C@@H]2NC(C)=O)[C@@H]2NC(=O)[C@H](NC(=O)[C@@H]4NC(=O)[C@H]4NC(=O)[C@@H](Cc5ccc(c(Cl)c5)O3)NC(=O)[C@H](N)c3ccc(O)c(c3)Oc3cc(O)cc4c3)c3ccc(O)c(c3)-c3c(O[C@H]4O[C@H](CO)[C@@H](O)[C@@H](O)[C@@H]4O)cc(O)cc3[C@@H](C(=O)NC(CCC(=O)O)C(=O)O)NC2=O)O[C@@H](CO)[C@@H](O)[C@@H]1O (stereo partly drawn) | – | – | 0.12 (≈ 0.0598 µM) | 0.5 (≈ 0.249 µM) | 0.12 (≈ 0.0598 µM) | 0.06 (≈ 0.0299 µM) | 0.25 (≈ 0.125 µM) | – | – | 4 (≈ 1.99 µM)
9 | CC(=O)NC1C(O[C@@H]2c3ccc(c(Cl)c3)Oc3cc4cc(c3O)Oc3ccc(cc3Cl)C[C@H]3NC(=O)[C@H](N)c5ccc(O)c(c5)Oc5cc(O)cc(c5)[C@H](NC3=O)C(=O)N[C@H]4C(=O)N[C@H]3C(=O)N[C@@H]2C(=O)N[C@H](C(=O)NCCN2CCCC2)c2cc(O)cc(O)c2-c2cc3ccc2O)OC(CO)C(O)C1O (stereo partly drawn) | 128 (≈ 85.4 µM) | 2.2 | 0.06 (≈ 0.04 µM) | 0.12 (≈ 0.0801 µM) | 0.25 (≈ 0.167 µM) | 0.25 (≈ 0.167 µM) | 0.5 (≈ 0.334 µM) | > 128 | – | –
10 | CCOC(=O)CNC(=O)[C@H]1NC(=O)[C@H]2NC(=O)[C@H](NC(=O)[C@@H]3NC(=O)[C@H]4NC(=O)[C@@H](Cc5ccc(c(Cl)c5)Oc5cc3cc(c5O)Oc3ccc(cc3Cl)[C@H]2O[C@@H]2O[C@@H](CO)[C@@H](O)[C@H](O)[C@@H]2NC(C)=O)NC(=O)[C@H](N)c2ccc(O)c(c2)Oc2cc(O)cc4c2)c2ccc(O)c(c2)-c2c(O)cc(O)cc21 | 128 (≈ 86.1 µM) | 5 | 0.12 (≈ 0.0807 µM) | 0.5 (≈ 0.336 µM) | 1 (≈ 0.672 µM) | 0.25 (≈ 0.168 µM) | 1 (≈ 0.672 µM) | > 128 | – | –
